ABCB1 inh: human ABCB1 inhibition, ABCG2 as counter-screen; P08183; CCRF-Adr cells, JC-1 efflux, flow cytometry; inhibition, % at 6.6 µM; actives 0.067% (n = 190,000); in the data active = inhibition above about 40%;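 note: 0% = vehicle and 100% = reference inhibitor; higher value means more JC-1 retained so stronger ABCB1 efflux block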
MEKK3 PB1 HTS: MEKK3-MEK5 PB1 interaction, increase or decrease. binding response (% of control), % at 10 µM. bead-based flow cytometry, Alexa488-MEK5 binding to MEKK3; actives lie on both sides; 0 = blocked by unlabeled MEK5, 100 = vehicle. actives 1.4% (n = 290,000). Q99759;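 active = binding response more than 3 SD above or below the average of its plate-row segment, actives on both sides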;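 note: Alexa488 bead fluorescence after subtracting the streptavidin-only scavenger bead signal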
Target sequence (Q99759 whole entry, looked up): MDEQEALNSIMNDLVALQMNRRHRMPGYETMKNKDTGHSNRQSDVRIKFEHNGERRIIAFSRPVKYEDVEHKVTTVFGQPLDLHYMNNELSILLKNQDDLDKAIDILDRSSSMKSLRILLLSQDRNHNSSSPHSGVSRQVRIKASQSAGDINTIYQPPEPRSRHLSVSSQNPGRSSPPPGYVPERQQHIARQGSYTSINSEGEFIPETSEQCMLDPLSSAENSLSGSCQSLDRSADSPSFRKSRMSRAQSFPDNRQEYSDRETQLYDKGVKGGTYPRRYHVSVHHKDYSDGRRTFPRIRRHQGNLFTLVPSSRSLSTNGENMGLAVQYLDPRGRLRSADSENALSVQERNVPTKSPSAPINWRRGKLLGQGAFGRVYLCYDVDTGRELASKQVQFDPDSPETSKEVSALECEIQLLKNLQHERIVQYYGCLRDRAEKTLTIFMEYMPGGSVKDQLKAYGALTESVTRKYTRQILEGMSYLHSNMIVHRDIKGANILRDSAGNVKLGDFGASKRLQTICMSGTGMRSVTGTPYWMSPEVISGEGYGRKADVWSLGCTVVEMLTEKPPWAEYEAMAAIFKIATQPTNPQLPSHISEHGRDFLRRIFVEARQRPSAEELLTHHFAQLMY
MEKK2 mut-MEK5: signal of MEK5 binding to mutant human MEKK2 PB1 domain; bead flow cytometry, Alexa488-MEK5 binding to MEKK2 mutant; actives 0.35% (n = 290,000); percent response, % at 10 µM; in the data active = percent response above about 24%, passing the limit was not always enough
MEKK2 WT-MEK5: raises or lowers MEK5 binding to wildtype human MEKK2 PB1 domain; Q9Y2U5; bead flow cytometry, Alexa488-MEK5 binding to MEKK2 WT; actives lie on both sides; binding response (% of control), % at 10 µM; actives 1.1% (n = 290,000); AID 1531; in the data active = binding response below about 67% or above about 130%
ABCG2 block: inhibitors of human ABCG2 transporter, ABCB1 counter-screen | inhibition, % at 6.6 µM | IgMXP3 cells, JC-1 efflux, flow cytometry | Q9UNQ0 | actives 0.1% (n = 190,000);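 active = inhibition above 80%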;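 note: 0% = DMSO and 100% = nicardipine control wells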
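Measure – % inhibition of efflux relative to nicardipine and DMSO · Test system – ABCG2 IgMXP3 and barcoded ABCB1 CCRF-Adr cell mix · Control set – nicardipine as high control, DMSO as low control · Compound – one concentration, 6.6 µM final · Signal – flow cytometry of retained JC-1 fluorescence · Timing – 10 min exposure at 25 °C with rotation, no wash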
Efflux pump inh: antifungal efflux pump inhibition, Nile Red retention; S. cerevisiae Candida pump triplex; actives 0.44% (n = 330,000); inhibition, % at 10 µM;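 active = plate passing quality check with inhibition over a set limit, or well fluorescence over plate mean plus 4 SD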;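 note: Nile Red retained in pooled yeast measured as flow cytometry median fluorescence; 0% = buffer negative control and 100% = Enniatin B positive control; higher means more Nile Red kept so more efflux inhibition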
MEKK2wt confirm: raises or lowers MEK5 binding to wildtype human MEKK2, retest; shares compounds with MEKK3 PB1 HTS; bead flow cytometry, Alexa488-MEK5 binding to MEKK2 WT; actives lie on both sides; binding response (% of control), % at 10 µM; actives 2.4% (n = 5,900); AID 1892; in the data active = binding response below about 16% or above about 210%; inactive = in between
MEKK2mut confirm: signal of MEK5 binding to mutant human MEKK2, retest | shares compounds with MEKK3 PB1 HTS | bead flow cytometry, Alexa488-MEK5 binding to MEKK2 mutant | percent response, % at 10 µM | actives 2% (n = 5,900); in the data active = percent response mostly above about 71%, no sharp cut-off; inactive = mostly below about 38%;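 note: higher means compound restores mutant binding toward wildtype level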
MEKK3 confirm: MEKK3-MEK5 PB1 inhibition, single concentration confirmation; shares compounds with MEKK3 PB1 HTS; bead flow cytometry, Alexa488-MEK5 binding to MEKK3; stronger effect = lower value; binding response (% of control), % at 10 µM; actives 1.8% (n = 5,900); AID 1894;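 active = binding response below 72% of control, or above a set upper limit, though filed actives all read lower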;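 note: 100% = DMSO only wells and 0% = binding blocked by excess unlabeled MEK5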
An asterisk follows results filed as active; . = not tested or not shown; [ ] = remark or other dose. A selection: hits, their analogues and other compounds. The true share with any hit is near 2.5%.

SMILES | ABCB1 inh | MEKK3 PB1 HTS | MEKK2 mut-MEK5 | MEKK2 WT-MEK5 | ABCG2 block | Efflux pump inh | MEKK2wt confirm | MEKK2mut confirm | MEKK3 confirm
CCCCCOc1ccc2oc(=O)c3c(c2c1)CCCN3C(=O)CN1CCCC(C(=O)OCC)C1 (centres undefined) | 1 | 2.0*[inhibitor] | -14 | 2.0*[inhibitor] | 1 | 0 | 96 | -2 | 102
O=C([C@@H]1CC=C[C@@H]2CCN(C3CC3)C(=O)[C@@H]21)N1CCN(c2ccccc2)CC1 | . | 80*[inhibitor] | -3 | 91 | . | 0 | 103 | 16 | 103
Cc1cc(NC(=O)COC(=O)COc2ccc3c(c2)CCC3)no1 | -1 | 132* | 11 | 131 | 1 | 0 | 105 | 2 | 104
COc1ccc(Nc2nc(N3CCCC3)c3ccccc3n2)cc1 | 2 | 107 | 45* | 185* | 6 | 0 | 159 | 44 | 109
CCOc1cc(/C=N/NC(=O)COc2ccc(C)cc2)ccc1OC(=O)c1cccs1 | 0 | 105 | 2 | 99 | 2 | 0 | . | . | .
N#Cc1cccc(C#N)c1Oc1ccc(S(=O)(=O)Nc2ccc(Cl)cc2)cc1 | . | 100 | -5 | 94 | . | 0 | . | . | .
CCC(C)NC(=O)CN(c1cc(Cl)ccc1OC)S(C)(=O)=O (centres undefined) | 0 | 140* | 1 | 114 | 1 | 0 | 99 | -6 | 99
CC(=O)Nc1ccc(S(=O)(=O)N(Cc2ccccc2)C(C)C)cc1 | 1 | 1.0*[inhibitor] | -18 | 1.0*[inhibitor] | 3 | 0 | 92 | -7 | 99
O=C(CN1CCC(C(O)(c2ccccc2)c2ccccc2)CC1)Nc1cc(Cl)ccc1Cl | 0 | 72*[inhibitor] | -14 | 78 | 0 | 0 | 98 | -2 | 104
CC1=CC2=NC(=O)CC(C)(C(=O)N(CC(=O)NC3CCCC3)c3cc(C)cc(C)c3)N2C=C1 (centres undefined) | 1 | 150* | 6 | 128 | 2 | 0 | 104 | 8 | 103
Cc1onc(-c2ccccc2Cl)c1C(=O)NCc1ccc2c(c1)cc(C)n2C | . | 59*[inhibitor] | -8 | 43*[inhibitor] | . | 0 | 93 | -3 | 99
CSc1ccc(CN2CCC(CO)(Cc3ccc(Cl)cc3)CC2)cc1 | 2 | 105 | 19 | 140* | 10 | 0 | 137 | 21 | 106
Cc1ccc(C)c(N2CCN(C(=O)CCS(=O)(=O)c3ccc4c(c3)NC(=O)C(C)S4)CC2)c1 (centres undefined) | . | 99 | -1 | 98 | . | 0 | . | . | .
CC1CCc2c(C(=O)NCC3CCCO3)csc2C1 (centres undefined) | 1 | 99 | 1 | 96 | 5 | 0 | . | . | .
CC1(C)CC(CC(=O)Nc2ccccc2[N+](=O)[O-])C(=O)O1 (centres undefined) | 0 | 147* | 0 | 109 | 0 | 0 | 108 | 2 | 104
CS(=O)(=O)c1ccc(NCCc2ccccn2)c([N+](=O)[O-])c1 | . | 103 | 0 | 100 | . | 0 | . | . | .
CCOC(=O)c1cc(-c2ccccc2)n[nH]1 | . | 105 | 18 | 102 | . | 0 | . | . | .
COc1ccc(NS(=O)(=O)c2cc(NC(=O)[C@@H](NC(=O)c3ccccc3)C(C)C)ccc2C)cc1 | 0 | 105 | 3 | 101 | 0 | 0 | . | . | .
c1ccc2c(c1)cnc1ccccc12 | . | 37*[inhibitor] | -13 | 33*[inhibitor] | . | 0 | 104 | 3 | 107
OCCNCC(O)CN1c2ccccc2Sc2ccccc21 (centres undefined) | . | 102 | 5 | 114 | . | 0 | . | . | .
C/C(=N\NC(=S)Nc1cccc(C)c1)c1ccco1 | -3 | 7.0*[inhibitor] | -18 | 9.0*[inhibitor] | 15 | 0 | 106 | 5 | 105
CCn1c(COc2ccccc2)nnc1SCC(=O)Nc1ccc(N2CCOCC2)cc1 | . | 103 | 5 | 101 | . | 0 | . | . | .
CCn1c(=O)c2ccccc2n(Cc2cccc([N+](=O)[O-])c2)c1=O | . | 103 | 5 | 108 | . | 0 | . | . | .
Cc1ccc(C23CC4CC(CC(NC(=O)NCCN(C)C)(C4)C2)C3)cc1 | 0 | 107 | 31* | 156* | 2 | 0 | 21 | -25 | 35*
Cc1ccc(C)c(OCC(=O)Nc2ccc(S(=O)(=O)Nc3ccccn3)cc2)c1 | 0 | 134* | -1 | 102 | 8 | 0 | 108 | 4 | 105
SMILES | ABCB1 inh | MEKK3 PB1 HTS | MEKK2 mut-MEK5 | MEKK2 WT-MEK5 | ABCG2 block | Efflux pump inh | MEKK2wt confirm | MEKK2mut confirm | MEKK3 confirm
COc1cccc(C(=O)NCCCN2CCN(CCCNC(=O)c3cccc(OC)c3)CC2)c1 | 0 | 128* | 1 | 107 | 4 | 0 | 115 | 12 | 103
CCc1csc(CCNC(=O)C2CCC(=O)N(CCc3cccc(F)c3)C2)n1 (centres undefined) | . | 101 | 3 | 99 | . | 0 | . | . | .
CSCC[C@H](NC(=O)C1CCCC1)c1nc2ccccc2[nH]1 | 0 | 69*[inhibitor] | -16 | 68 | 1 | 0 | 108 | 5 | 104
Clc1ccc(-c2n[nH]c3c2CCCC3)cc1 | 0 | 102 | -1 | 100 | 1 | 0 | . | . | .
c1ccc(-c2nnc(-c3ccccn3)c(-c3ccccn3)n2)nc1 | . | 103 | 5 | 103 | . | 0 | . | . | .
CCOCCCNCC(O)c1ccccc1 (centres undefined) | 1 | 162* | 2 | 116 | 5 | 0 | 94 | -10 | 96
CC1CN(C(=O)C2(C)CC2(Br)Br)CC(C)O1 (centres undefined) | 0 | 110 | -1 | 109 | 0 | 0 | . | . | .
COC(=O)C1CCN(c2ccc([N+](=O)[O-])cc2)CC1 | 0 | 90 | -3 | 94 | 6 | 0 | . | . | .
